Calls of active or inactive are those of the source. The calls are words filed in the database; no cut-off is given here.
Assays:
[1] = species on record: Homo sapiens; test: Inhibition of CAMKK (unknown origin) at 1 uM in presence of 32ATP relative to control
Outline: (§1)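 Express screen of 52 purified human kinases run as a radioactive filter-binding assay with 32ATP, at 1 μM inhibitor. ATP was at or below each kinase's calculated Km. Activity is given as percent of the activity without inhibitor. Run in duplicate; mean with S.D.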

[2] = target: Mu-type opioid receptor (Homo sapiens) (UniProt P35372); test: Inhibition of HA-tagged MOPr (unknown origin) stably expressed in human U2OS cells assessed as reduction in DAMGO induced large recruitment of arrestin-3 translocation at 30 uM preincubated for 30 mins by DiscoveRx PathHunter assay; assay type: functional, cell-based
Outline: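 PathHunter U2OS cells stably express tagged human MOPr and tagged arrestin-3. Recruitment reconstitutes β-galactosidase, read by luminescence. DAMGO 10 μM was applied for 90 min, with inhibitor (30 μM) added 30 min before; n = 3.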

[3] = target: Mu-type opioid receptor (Rattus norvegicus) (UniProt P33535); test: Inhibition of HA-tagged rat MOPr in HEK293 cells assessed as DAMGO induced MOPr phosphorylation at Ser375 level at 30 uM preincubated for 30 mins by western blot analysis; assay type: functional, cell-based
Outline: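 Serum-starved HEK 293 cells stably expressing HA-rat MOPr were pretreated with inhibitor for 30 min, then DAMGO 10 μM for 5 min. Receptor was enriched on WGA-agarose overnight at 4°C and blotted for pSer375. Densitometry was done in duplicate and normalized to total HA-MOPr; n = 3.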

[4] = target: Mitogen-activated protein kinase 8 (Homo sapiens) (UniProt P45983); test: Inhibition of human JNK1 assessed as remaining activity at 1 uM in presence of 32ATP relative to control
Outline: (§2)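 Express panel of 52 purified human kinases run in vitro. Kinase activity was measured directly by a radioactive filter-binding assay with ³²ATP, at ATP levels at or below each kinase's calculated Km for ATP. The compound was tested at 1 μM. Each assay was run in duplicate, and activity is given as the mean percentage (with S.D.) of activity without inhibitor.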

[5] = target: Tyrosine-protein kinase BTK (Homo sapiens) (UniProt Q06187); test: Inhibition of human BTK assessed as remaining activity at 1 uM in presence of 32ATP relative to control; outline: as §1
[6] = target: SRSF protein kinase 1 (Homo sapiens) (UniProt Q96SB4); test: Inhibition of human SRPK1 assessed as remaining activity at 1 uM in presence of 32ATP relative to control; outline: as §2
[7] = target: Mu-type opioid receptor (Rattus norvegicus) (UniProt P33535); test: Inhibition of HA-tagged rat MOPr in HEK293 cells assessed as prevention in DAMGO induced MOPr phosphorylation at Thr376 level at 30 uM preincubated for 30 mins by western blot analysis; assay type: functional, cell-based
[8] = target: c-Jun N-terminal kinase, JNK (Homo sapiens) (UniProt P45983+P53779+P45984); test: Inhibition of JNK (unknown origin) at 1 uM in presence of 32ATP relative to control; assay type: protein assay; outline: as §1
[9] = target: Mu-type opioid receptor (Rattus norvegicus) (UniProt P33535); test: Inhibition of HA-tagged rat MOPr stably expressing in HEK293 cells assessed as increase in DAMGO-induced ERK1/2 phosphorylation level at 3 to 30 uM preincubated for 30 mins by westernblot analysis; assay type: functional, cell-based; conditions: dose 3-30 µM
Outline: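 HEK 293 cells stably expressing HA-tagged rat MOPr were grown to 90% confluence and serum-starved 24 h. Inhibitor was added for 30 min, then DAMGO 10 μM for 5 min. pERK1/2 was measured by Western blot with ECL detection. Densitometry was done in duplicate, normalized to total ERK1/2 and expressed as % of maximal DAMGO response; n = 4.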

[10] = target: Homeodomain-interacting protein kinase 2 (Homo sapiens) (UniProt Q9H2X6); test: Inhibition of human HIPK2 assessed as remaining activity at 1 uM in presence of 32ATP relative to control; outline: as §2
[11] = target: 3-phosphoinositide-dependent protein kinase 1 (Homo sapiens) (UniProt O15530); test: Inhibition of human PDK1 assessed as remaining activity at 1 uM in presence of 32ATP relative to control
[12] = target: Calcium/calmodulin-dependent protein kinase kinase 2 (Homo sapiens) (UniProt Q96RR4); test: Inhibition of human CAMKKb assessed as remaining activity at 1 uM in presence of 32ATP relative to control; outline: as §1
[13] = target: Proto-oncogene tyrosine-protein kinase Src (Homo sapiens) (UniProt P12931); test: Inhibition of human Src assessed as remaining activity at 1 uM in presence of 32ATP relative to control; outline: as §2
[14] = target: Protein kinase C alpha type (Homo sapiens) (UniProt P17252); test: Inhibition of human PKCalpha assessed as remaining activity at 1 uM in presence of 32ATP relative to control; outline: as §2
[15] = target: Protein kinase C (PKC) (Homo sapiens) (UniProt O94806+P41743+P17252+P05129+Q05655+P05771+Q05513+Q02156+P24723+Q15139+Q04759); test: Inhibition of PKC (unknown origin) at 1 uM in presence of 32ATP relative to control; assay type: protein assay; outline: as §1
[16] = target: Mu-type opioid receptor (Rattus norvegicus) (UniProt P33535); test: Inhibition of MOPr desensitization in wistar rat LC neuron cells assessed as reduction in the Met-Enk induced desensitization at 30 uM incubated for 15 mins before in the presence of PD98059; assay type: functional, cell-based
[17] = target: Receptor tyrosine-protein kinase erbB-4 (Homo sapiens) (UniProt Q15303); test: Inhibition of human HER4 assessed as remaining activity at 1 uM in presence of 32ATP relative to control; outline: as §2
[18] = target: Mu-type opioid receptor (Rattus norvegicus) (UniProt P33535); test: Inhibition of MOPr desensitization in wistar rat LC neuron cells assessed as reduction in the Met-Enk induced desensitization at 30 uM incubated for 15 mins before relative to control; assay type: functional, cell-based
Outline: (§3)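 Whole-cell patch clamp of GIRK currents in locus coeruleus slices from male Wistar rats (5–8 weeks). Inhibitor was given at least 15 min before and during the agonist, all drugs by superfusion. Percent desensitization was taken over 10 min of opioid agonist application. Met-Enk n = 5, endomorphin-2 n = 6; ANOVA.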

[19] = target: Eukaryotic elongation factor 2 kinase (Homo sapiens) (UniProt O00418); test: Inhibition of human EF2K assessed as remaining activity at 1 uM in presence of 32ATP relative to control; outline: as §1
[20] = target: Mu-type opioid receptor (Rattus norvegicus) (UniProt P33535); test: Inhibition of MOPr desensitization in wistar rat LC neuron cells assessed as reduction in the DAMGO induced desensitization at 3 to 100 uM incubated for 15 mins before; assay type: functional, cell-based; conditions: dose 3-100 µM
Outline: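 Rat LC neurons (Wistar, 5–8 weeks) were recorded by whole-cell patch clamp. DAMGO 10 μM was superfused for 12 min to desensitize, then the maximal morphine 30 μM response was measured at plateau. Inhibitor was superfused beforehand; n = 4; ANOVA.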

[21] = target: Mu-type opioid receptor (Rattus norvegicus) (UniProt P33535); test: Inhibition of MOPr desensitization in wistar rat LC neuron cells assessed as reduction in the endomorphin-2 induced desensitization at 30 uM incubated for 15 mins before; assay type: functional, cell-based; outline: as §3
[22] = target: Mu-type opioid receptor (Rattus norvegicus) (UniProt P33535); test: Inhibition of MOPr desensitization in wistar rat LC neuron cells assessed as reduction in the DAMGO induced desensitization at 30 uM incubated for 15 mins before in the presence of GF109203X; assay type: functional, cell-based

Sequence of Mu-type opioid receptor (Rattus norvegicus) (P33535 whole entry, the tested form may be a part): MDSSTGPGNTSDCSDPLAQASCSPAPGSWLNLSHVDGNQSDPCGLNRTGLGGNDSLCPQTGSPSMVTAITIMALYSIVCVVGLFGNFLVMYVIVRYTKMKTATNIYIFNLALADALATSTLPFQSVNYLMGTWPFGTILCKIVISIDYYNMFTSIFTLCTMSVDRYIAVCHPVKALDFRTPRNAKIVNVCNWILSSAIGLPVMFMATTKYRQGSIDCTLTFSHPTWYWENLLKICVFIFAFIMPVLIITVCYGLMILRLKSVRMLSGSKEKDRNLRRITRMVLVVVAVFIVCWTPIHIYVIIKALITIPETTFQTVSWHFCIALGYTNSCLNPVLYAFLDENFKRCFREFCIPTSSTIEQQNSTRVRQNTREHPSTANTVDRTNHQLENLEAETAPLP
Sequence of Mitogen-activated protein kinase 8 (Homo sapiens) (P45983 whole entry): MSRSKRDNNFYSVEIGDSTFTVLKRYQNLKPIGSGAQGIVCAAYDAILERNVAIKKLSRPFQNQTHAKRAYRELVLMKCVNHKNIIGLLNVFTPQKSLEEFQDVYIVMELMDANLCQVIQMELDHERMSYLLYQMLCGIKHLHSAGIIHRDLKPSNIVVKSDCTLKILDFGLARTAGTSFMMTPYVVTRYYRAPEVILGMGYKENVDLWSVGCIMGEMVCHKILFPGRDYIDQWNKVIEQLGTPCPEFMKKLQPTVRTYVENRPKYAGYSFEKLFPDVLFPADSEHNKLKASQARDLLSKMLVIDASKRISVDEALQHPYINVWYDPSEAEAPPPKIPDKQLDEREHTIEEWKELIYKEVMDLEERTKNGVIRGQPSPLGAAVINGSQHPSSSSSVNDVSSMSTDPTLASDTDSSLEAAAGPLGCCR
Sequence of SRSF protein kinase 1 (Homo sapiens) (Q96SB4 whole entry): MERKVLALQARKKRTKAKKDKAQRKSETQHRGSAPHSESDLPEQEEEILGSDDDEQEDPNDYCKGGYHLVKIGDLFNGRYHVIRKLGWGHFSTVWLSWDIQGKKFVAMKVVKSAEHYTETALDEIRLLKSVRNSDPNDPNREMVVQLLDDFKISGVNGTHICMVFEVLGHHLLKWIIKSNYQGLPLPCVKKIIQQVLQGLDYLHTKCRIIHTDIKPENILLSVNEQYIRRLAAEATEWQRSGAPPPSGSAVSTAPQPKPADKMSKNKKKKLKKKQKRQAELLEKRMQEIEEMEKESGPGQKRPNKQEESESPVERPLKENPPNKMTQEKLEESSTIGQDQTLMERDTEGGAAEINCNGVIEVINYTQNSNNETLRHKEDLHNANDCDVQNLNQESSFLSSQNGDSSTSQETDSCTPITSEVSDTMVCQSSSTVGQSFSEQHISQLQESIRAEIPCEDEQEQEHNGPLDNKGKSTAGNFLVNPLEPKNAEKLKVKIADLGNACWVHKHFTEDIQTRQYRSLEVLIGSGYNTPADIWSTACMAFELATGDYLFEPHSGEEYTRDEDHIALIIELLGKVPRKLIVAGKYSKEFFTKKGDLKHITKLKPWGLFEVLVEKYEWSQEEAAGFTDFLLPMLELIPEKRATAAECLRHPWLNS
Sequence of Mu-type opioid receptor (Homo sapiens) (P35372 whole entry): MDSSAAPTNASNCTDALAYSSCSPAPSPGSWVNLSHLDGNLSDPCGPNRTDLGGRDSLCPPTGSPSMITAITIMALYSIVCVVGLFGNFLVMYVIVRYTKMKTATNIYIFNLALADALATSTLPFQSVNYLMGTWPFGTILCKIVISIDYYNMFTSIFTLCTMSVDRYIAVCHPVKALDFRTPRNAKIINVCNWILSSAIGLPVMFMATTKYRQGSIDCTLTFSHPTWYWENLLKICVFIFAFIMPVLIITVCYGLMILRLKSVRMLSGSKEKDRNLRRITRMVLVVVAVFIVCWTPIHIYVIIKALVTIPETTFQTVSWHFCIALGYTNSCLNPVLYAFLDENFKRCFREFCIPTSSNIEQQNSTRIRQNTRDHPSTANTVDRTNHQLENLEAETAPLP
Sequence of Calcium/calmodulin-dependent protein kinase kinase 2 (Homo sapiens) (Q96RR4 2-588 limits assumed): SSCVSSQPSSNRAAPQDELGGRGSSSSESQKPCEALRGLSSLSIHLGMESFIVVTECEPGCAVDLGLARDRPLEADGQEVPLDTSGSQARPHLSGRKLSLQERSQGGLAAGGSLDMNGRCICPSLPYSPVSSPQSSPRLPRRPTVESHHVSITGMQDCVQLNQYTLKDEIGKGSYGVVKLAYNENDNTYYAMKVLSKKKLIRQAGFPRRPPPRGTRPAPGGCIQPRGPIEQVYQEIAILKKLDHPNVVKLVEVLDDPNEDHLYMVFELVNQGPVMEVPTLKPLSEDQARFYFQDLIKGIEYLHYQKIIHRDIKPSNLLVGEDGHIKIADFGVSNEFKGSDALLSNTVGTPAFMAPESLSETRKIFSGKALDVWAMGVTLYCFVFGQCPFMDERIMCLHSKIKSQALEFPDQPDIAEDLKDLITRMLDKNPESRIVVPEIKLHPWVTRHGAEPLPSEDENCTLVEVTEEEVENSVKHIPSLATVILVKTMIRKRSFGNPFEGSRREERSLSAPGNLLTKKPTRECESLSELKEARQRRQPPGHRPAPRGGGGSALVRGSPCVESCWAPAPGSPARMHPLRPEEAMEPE
Sequence of Tyrosine-protein kinase BTK (Homo sapiens) (Q06187 whole entry): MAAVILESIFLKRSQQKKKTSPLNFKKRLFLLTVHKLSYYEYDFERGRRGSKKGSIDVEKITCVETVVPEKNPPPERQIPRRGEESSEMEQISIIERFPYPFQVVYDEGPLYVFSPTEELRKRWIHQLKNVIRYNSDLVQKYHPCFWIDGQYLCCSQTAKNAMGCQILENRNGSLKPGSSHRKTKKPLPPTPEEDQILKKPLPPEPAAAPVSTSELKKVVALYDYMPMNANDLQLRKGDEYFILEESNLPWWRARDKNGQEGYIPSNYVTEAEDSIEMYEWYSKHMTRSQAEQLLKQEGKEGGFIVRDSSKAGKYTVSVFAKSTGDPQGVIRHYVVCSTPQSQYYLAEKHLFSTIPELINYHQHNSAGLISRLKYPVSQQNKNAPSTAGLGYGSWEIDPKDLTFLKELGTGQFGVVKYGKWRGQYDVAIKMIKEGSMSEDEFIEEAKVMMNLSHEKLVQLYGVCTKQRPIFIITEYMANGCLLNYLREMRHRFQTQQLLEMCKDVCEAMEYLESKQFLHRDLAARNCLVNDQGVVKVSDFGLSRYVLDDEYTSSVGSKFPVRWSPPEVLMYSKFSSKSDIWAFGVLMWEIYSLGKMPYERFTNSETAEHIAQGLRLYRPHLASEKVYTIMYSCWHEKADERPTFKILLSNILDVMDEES
Sequence of Homeodomain-interacting protein kinase 2 (Homo sapiens) (Q9H2X6 whole entry, looked up): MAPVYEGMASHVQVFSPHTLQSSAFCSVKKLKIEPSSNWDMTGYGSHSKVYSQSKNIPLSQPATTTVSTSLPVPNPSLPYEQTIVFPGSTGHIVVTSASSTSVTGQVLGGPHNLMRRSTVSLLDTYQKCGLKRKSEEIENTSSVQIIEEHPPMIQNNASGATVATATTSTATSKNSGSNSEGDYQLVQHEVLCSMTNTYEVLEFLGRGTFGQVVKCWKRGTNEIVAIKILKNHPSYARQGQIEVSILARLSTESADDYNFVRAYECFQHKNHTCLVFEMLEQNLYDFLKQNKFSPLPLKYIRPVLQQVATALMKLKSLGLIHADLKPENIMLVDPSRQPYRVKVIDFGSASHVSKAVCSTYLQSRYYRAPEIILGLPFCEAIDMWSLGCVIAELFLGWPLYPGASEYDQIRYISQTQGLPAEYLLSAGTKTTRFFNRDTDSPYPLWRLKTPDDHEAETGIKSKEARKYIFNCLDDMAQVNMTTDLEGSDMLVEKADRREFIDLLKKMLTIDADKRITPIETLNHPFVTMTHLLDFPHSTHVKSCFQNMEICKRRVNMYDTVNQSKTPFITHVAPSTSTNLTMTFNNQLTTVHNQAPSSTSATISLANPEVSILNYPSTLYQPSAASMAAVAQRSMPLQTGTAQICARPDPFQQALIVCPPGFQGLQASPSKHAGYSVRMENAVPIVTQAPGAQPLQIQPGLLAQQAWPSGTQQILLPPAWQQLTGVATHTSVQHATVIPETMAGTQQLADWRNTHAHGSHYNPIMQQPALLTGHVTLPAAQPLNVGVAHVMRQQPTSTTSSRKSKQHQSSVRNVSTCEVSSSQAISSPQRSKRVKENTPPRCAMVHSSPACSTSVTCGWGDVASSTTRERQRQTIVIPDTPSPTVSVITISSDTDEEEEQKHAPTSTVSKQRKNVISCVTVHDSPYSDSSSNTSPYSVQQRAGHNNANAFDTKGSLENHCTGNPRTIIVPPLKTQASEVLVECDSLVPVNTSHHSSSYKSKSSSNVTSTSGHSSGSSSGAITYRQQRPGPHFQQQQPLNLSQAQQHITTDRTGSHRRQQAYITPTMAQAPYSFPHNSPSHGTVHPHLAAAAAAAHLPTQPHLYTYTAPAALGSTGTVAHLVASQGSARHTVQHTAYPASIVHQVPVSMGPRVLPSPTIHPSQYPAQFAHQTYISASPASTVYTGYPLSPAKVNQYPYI

Cn1c(CNc2cccc(C(=O)NCc3ccccc3C(F)(F)F)c2)nnc1-c1ccncc1
inhibition [1]: < 20%
inhibition [2]: Active
inhibition [3]: Active
Activity [4]: 93%
Activity [5]: 72%
Activity [6]: 91%
inhibition [7]: Active
inhibition [8]: < 20%
inhibition [9]: inactive
Activity [10]: 103%
Activity [11]: 93%
Activity [12]: 69%
Activity [13]: 104%
Activity [14]: 96%
inhibition [15]: < 20%
inhibition [16]: inactive
Activity [17]: 86%
desensitization [18]: 15%
Activity [19]: 103%
inhibition [20]: Active
inhibition [21]: Active
inhibition [22]: inactive
